Assay results published in ChEMBL document CHEMBL1125428, “Development of 2,3-dihydro-6-(3-phenoxypropyl)-2-(2-phenylethyl)-5-benzofuranol (L-670,630) as a potent and orally active inhibitor of 5-lipoxygenase” (J Med Chem, 1992).

Experiments:
Assay type in all cases: functional
Rattus norvegicus [1] = experiment: Total radioactivity in tissues of male sd rats dosed intravenously with H-labeled compound at 21 mg/kg after 10 min in liver; details: route intravenous
Outline: (§1)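 Male Sprague-Dawley rats given ³H compound iv via femoral vein in PEG-400, 21 mg/kg, 3.96 μCi/mg. Killed at 2, 10, 30 min, 1, 2 and 4 h. Total radioactivity measured by combustion of composited tissue homogenates, in duplicate. Two or three rats per time point, one at 10 and 30 min.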

Rattus norvegicus [2] = experiment: Total radioactivity in tissues of male sd rats dosed intravenously with H-labeled compound at 21 mg/kg after 2 hr in plasma; details: route intravenous
Rattus norvegicus [3] = experiment: Total radioactivity in tissues of male sd rats dosed intravenously with H-labeled compound at 21 mg/kg after 2 min in lung; details: route intravenous; outline: as §1
Rattus norvegicus [4] = experiment: Total radioactivity in tissues of male sd rats dosed orally with H-labeled compound at 21 mg/kg after 5 min in liver; details: route oral
Outline: (§2)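 Male Sprague-Dawley rats received ³H-labelled drug (phenoxy ring, 3.96 μCi/mg) in PEG-400 by gavage at 21 mg/kg. Animals were killed at 5, 15, 30 min and at 1, 2, 4, 24 and 48 h. Homogenates were pooled per group, and total radioactivity was measured as the mean of duplicate combustions, in μg equiv/g. Two or three rats were used per point, except one rat at 24 and 48 h.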

Rattus norvegicus [5] = experiment: Total radioactivity in tissues of male sd rats dosed orally with H-labeled compound at 21 mg/kg after 24 hr r in liver; details: route oral; outline: as §2
Rattus norvegicus [6] = experiment: Total radioactivity in tissues of male sd rats dosed orally with H-labeled compound at 21 mg/kg after 24 hr r in plasma; details: route oral; outline: as §2

Compound: Oc1cc2c(cc1CCCOc1ccccc1)OC(CCc1ccccc1)C2 (stereo unspecified)
- Total radioactivity (Rattus norvegicus [1]): 143.94 ug equiv g-1
- Total radioactivity (Rattus norvegicus [2]): 0.88 ug equiv g-1
- Total radioactivity (Rattus norvegicus [3]): 100.78 ug equiv g-1
- Total radioactivity (Rattus norvegicus [4]): 12.12 ug equiv g-1
- Total radioactivity (Rattus norvegicus [5]): 0.68 ug equiv g-1
- Total radioactivity (Rattus norvegicus [6]): 0.64 ug equiv g-1
